Data as given in publication PMC6424611 (Journal of molecular biology, 2019).
Where no end group is shown, it is not given here. [ ]: non-standard residue; d: D form. The star is where a group is joined. Biotin = O=C1N[C@H]2[C@H](CS[C@H]2CCCCC(=O)*)N1; TTDS = NCCCOCCOCCOCCCNC(=O)CCC(=O)*; pS = N[C@@H](COP(=O)(O)O)C(=O)O

Tests used:
PDZRN4-1 PDZ = molecular target: T1, PDZRN4-1 PDZ (Homo sapiens, UniProt Q6ZMN7); test: holdup assay; type: binding; conditions: fraction of PDZ depleted; ~4 μM PDZ; biotinylated RSK1_725–735; triplicates
T1 sequence (Q6ZMN7 224-314 limits assumed): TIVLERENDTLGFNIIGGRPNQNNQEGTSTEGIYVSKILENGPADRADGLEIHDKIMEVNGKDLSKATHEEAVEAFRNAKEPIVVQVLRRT
Method in brief: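 Automated holdup in triplicate measured biotinylated (N-terminal TTDS linker) RSK1 725–735 peptides, unphosphorylated or phosphorylated, against E. coli-expressed PDZome v2 domains. Soluble lysate was adjusted to ~4 μM, giving 255 domains for the unphosphorylated and 252 for the phosphorylated peptide. Binding intensity (BI) is the fraction of PDZ depleted from the fluid phase. BI 0.2 was the high-confidence threshold.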

NHERF3-1 PDZ = molecular target: T2, NHERF3-1 PDZ (Homo sapiens, UniProt Q5T2W1); test: holdup assay; type: binding; conditions: ~4 μM PDZ; for binding intensity (BI): fraction of PDZ depleted, biotinylated RSK1_725–735, triplicates; for Kd: read-out: KD, estimated, from BI, estimated 17 μM peptide
T2 sequence (Q5T2W1 9-90 limits assumed): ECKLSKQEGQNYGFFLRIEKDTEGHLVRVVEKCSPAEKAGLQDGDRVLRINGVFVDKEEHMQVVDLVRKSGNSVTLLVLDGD
Method in brief: (§1)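 Automated holdup against N-terminally biotinylated (TTDS linker) RSK1 725–735 peptides, unphosphorylated and phosphorylated, in triplicate. PDZome v2 clones were codon-optimized and expressed in E. coli, with soluble lysate adjusted to ~4 μM. BI is the PDZ fraction depleted from the fluid phase.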

ARHGEF11 PDZ = test: holdup assay; type: binding, human; conditions: ~4 μM PDZ; for binding intensity (BI): fraction of PDZ depleted, biotinylated RSK1_725–735, triplicates
Method in brief: as §1

LIMK2 PDZ = test: holdup assay; type: binding, human; conditions: ~4 μM PDZ; for binding intensity (BI): fraction of PDZ depleted, biotinylated RSK1_725–735, triplicates; for Kd: read-out: KD, estimated, from BI, estimated 17 μM peptide
Method in brief: as §1

SNTB1 PDZ = molecular target: T3, SNTB1 PDZ (Homo sapiens, UniProt Q13884); test: holdup assay; type: binding; conditions: ~4 μM PDZ; for binding intensity (BI): fraction of PDZ depleted, biotinylated RSK1_725–735, triplicates; for Kd: read-out: KD, estimated, from BI, estimated 17 μM peptide
T3 sequence (Q13884 112-195 limits assumed): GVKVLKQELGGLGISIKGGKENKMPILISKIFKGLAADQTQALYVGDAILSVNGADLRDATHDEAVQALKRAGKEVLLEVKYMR
Method in brief: as §1

PDZRN3–2 PDZ = test: holdup assay, updated analysis; type: binding, human; conditions: weak partner; automated computational protocol
Method in brief: (§2)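 The same triplicate holdup datasets (biotinylated RSK1 725–735, unphosphorylated and phosphorylated, vs ~4 μM PDZome lysates) were re-analysed with an updated automated computational protocol. This gave alternative BI values, reported as supplemental values alongside the conventional analysis.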

PTPN3 PDZ = test: holdup assay; type: binding, human; conditions: ~4 μM PDZ; for binding intensity (BI): fraction of PDZ depleted, biotinylated RSK1_725–735, triplicates; for Kd: read-out: KD, estimated, from BI, estimated 17 μM peptide
Method in brief: as §1

SNTA1 PDZ = molecular target: T4, SNTA1 PDZ (Homo sapiens, UniProt Q13424); test: holdup assay; type: binding; conditions: ~4 μM PDZ; for binding intensity (BI): fraction of PDZ depleted, biotinylated RSK1_725–735, triplicates
T4 sequence (Q13424 87-170 limits assumed): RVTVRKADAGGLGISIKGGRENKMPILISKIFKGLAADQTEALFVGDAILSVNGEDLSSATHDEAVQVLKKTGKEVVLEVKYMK
Method in brief: as §1

LIN7A PDZ = test: holdup assay, updated analysis; type: binding, human; conditions: weak partner; automated computational protocol
Method in brief: as §2

DLG3 PDZ = test: holdup assay, updated analysis; type: binding, human; conditions: weak partner; automated computational protocol
Method in brief: as §2

DFNB31-3 PDZ = test: holdup assay; type: binding, human; conditions: ~4 μM PDZ; for binding intensity (BI): fraction of PDZ depleted, biotinylated RSK1_725–735, triplicates; for Kd: read-out: KD, estimated, from BI, estimated 17 μM peptide
Method in brief: as §1

HTRA1 PDZ = HTRA1 PDZ (Homo sapiens, UniProt Q92743); test: holdup assay; type: binding; conditions: ~4 μM PDZ; for binding intensity (BI): fraction of PDZ depleted, biotinylated RSK1_725–735, triplicates; for Kd: read-out: KD, estimated, from BI, estimated 17 μM peptide
Method in brief: as §1

GORASP2 PDZ = test: holdup assay; type: binding, human; conditions: ~4 μM PDZ; for binding intensity (BI): fraction of PDZ depleted, biotinylated RSK1_725–735, triplicates; for Kd: read-out: KD, estimated, from BI, estimated 17 μM peptide
Method in brief: as §1

RHPN1 PDZ = test: holdup assay, updated analysis; type: binding, human; conditions: weak partner; automated computational protocol
Method in brief: as §2

MPDZ-10 PDZ = test: holdup assay, updated analysis; type: binding, human; conditions: weak partner; automated computational protocol
Method in brief: as §2

SYNJ2BP PDZ = molecular target: T5, SYNJ2BP PDZ (Homo sapiens, UniProt P57105); test: competitive fluorescence polarization; type: binding; conditions: summary of high-throughput SPR and competitive FP
T5 sequence (P57105 13-100 limits assumed): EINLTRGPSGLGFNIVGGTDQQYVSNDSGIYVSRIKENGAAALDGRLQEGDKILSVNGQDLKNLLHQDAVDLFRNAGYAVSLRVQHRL

[1] = read-out: KD, estimated, from BI, estimated 17 μM peptide

HTRA1 PDZ, sequence (Q92743 365-467 limits assumed): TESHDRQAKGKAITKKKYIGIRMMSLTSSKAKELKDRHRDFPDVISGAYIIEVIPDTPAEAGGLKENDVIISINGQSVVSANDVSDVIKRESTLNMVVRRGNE

Row | Substance | binding intensity (BI) (PDZRN4-1 PDZ) | binding intensity (BI) (NHERF3-1 PDZ) | Kd (NHERF3-1 PDZ) [µM] | binding intensity (BI) (ARHGEF11 PDZ) | binding intensity (BI) (LIMK2 PDZ) | Kd (LIMK2 PDZ) [µM] | binding intensity (BI) (SNTB1 PDZ) | Kd (SNTB1 PDZ) [µM] | binding intensity (BI) (PTPN3 PDZ) | Kd (PTPN3 PDZ) [µM] | binding intensity (BI) (SNTA1 PDZ) | binding intensity (BI) (DFNB31-3 PDZ) | Kd (DFNB31-3 PDZ) [µM] | binding intensity (BI) (HTRA1 PDZ) | Kd (HTRA1 PDZ) [µM] | binding intensity (BI) (GORASP2 PDZ) | Kd (GORASP2 PDZ) [µM] | further results
1 | phosphorylated RSK1 peptide: RSK1 C-terminal PBM peptide phosphorylated at position −3; same constructs as the unphosphorylated ({Biotin-TTDS}-RRVRKLP[pS]TTL) | 0.54 ± 0.03 | 0.03 ± 0.01 | > 100 | 0.01 ± 0.02 | 0.22 ± 0.07 | 57.2 | 0.45 ± 0.08 | 18.6 | 0.21 ± 0.02 | 60.8 | 0.53 ± 0.01 | −0.01 ± 0.02 | > 100 | 0.36 ± 0.01 | 27.7 | 0.19 ± 0.01 | 69.2 | Kd (ARHGEF11 PDZ; [1]): > 100 µM; interaction partner by updated analysis (PDZRN3–2 PDZ): new partners; Kd (SNTA1 PDZ; [1]): 13.2 µM; interaction partner by updated analysis (LIN7A PDZ): new partners; interaction partner by updated analysis (DLG3 PDZ): new partners
2 | unphosphorylated RSK1 peptide: C-terminal RSK1 PBM peptide; RSK1_725–735 (holdup, SPR), RSK1_729–735 (direct FP), RSK1_683–735 (competitive FP) ({Biotin-TTDS}-RRVRKLPSTTL) | 0.51 ± 0.02 | 0.41 ± 0.01 | 22.1 | 0.28 ± 0.06 | 0.01 ± 0.06 | > 100 | 0.22 ± 0.04 | 57.2 | 0.05 ± 0.02 | > 100 | 0.31 ± 0.04 | 0.23 ± 0.04 | 53.8 | 0.44 ± 0.03 | 19.4 | 0.41 ± 0.02 | 22.1 | interaction partner by updated analysis (RHPN1 PDZ): new interaction partners; interaction partner by updated analysis (MPDZ-10 PDZ): new interaction partners; dissociation constant (SYNJ2BP PDZ): no interaction was detectable
